ABCB1 inh: blocks JC-1 efflux by human ABCB1 transporter; CCRF-Adr cells, flow cytometry; P08183; 0.067% of 190,000 active; inhibition, % at 6.6 µM; in the data active = inhibition above about 40%;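 also: 0% = vehicle and 100% = reference inhibitor; higher value means more JC-1 retained so stronger ABCB1 efflux block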
Lmaj promast: Leishmania major promastigote growth inhibition. Leishmania major promastigotes, resazurin fluorescence viability. inhibition, % at 10 µM. 9% of 200,000 active;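 also: promastigotes grown with compound for 44 hours at 28 °C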
PKD1 inh: inhibitors of human PKD1 kinase; PKD1 kinase fluorescence polarization assay; inhibition, % (no concentration beside the values); 0.056% of 200,000 active; AID 797
Avidin fluor: compound fluoresces at 488/530 nm on avidin beads; 0.38% of 220,000 active; compound fluorescence 488/530 nm, flow cytometry; active compounds read high; fluorescence (KMESF) at 10 µM; in the data active = fluorescence above about 47
ABCG2 block: blocks JC-1 efflux by human ABCG2 transporter. IgMXP3 cells, flow cytometry. 0.1% of 190,000 active. Q9UNQ0. inhibition, % at 6.6 µM;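 active = inhibition above 80%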;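 also: 0% = DMSO and 100% = nicardipine control wells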
Target sequence (Q9UNQ0 whole entry, looked up): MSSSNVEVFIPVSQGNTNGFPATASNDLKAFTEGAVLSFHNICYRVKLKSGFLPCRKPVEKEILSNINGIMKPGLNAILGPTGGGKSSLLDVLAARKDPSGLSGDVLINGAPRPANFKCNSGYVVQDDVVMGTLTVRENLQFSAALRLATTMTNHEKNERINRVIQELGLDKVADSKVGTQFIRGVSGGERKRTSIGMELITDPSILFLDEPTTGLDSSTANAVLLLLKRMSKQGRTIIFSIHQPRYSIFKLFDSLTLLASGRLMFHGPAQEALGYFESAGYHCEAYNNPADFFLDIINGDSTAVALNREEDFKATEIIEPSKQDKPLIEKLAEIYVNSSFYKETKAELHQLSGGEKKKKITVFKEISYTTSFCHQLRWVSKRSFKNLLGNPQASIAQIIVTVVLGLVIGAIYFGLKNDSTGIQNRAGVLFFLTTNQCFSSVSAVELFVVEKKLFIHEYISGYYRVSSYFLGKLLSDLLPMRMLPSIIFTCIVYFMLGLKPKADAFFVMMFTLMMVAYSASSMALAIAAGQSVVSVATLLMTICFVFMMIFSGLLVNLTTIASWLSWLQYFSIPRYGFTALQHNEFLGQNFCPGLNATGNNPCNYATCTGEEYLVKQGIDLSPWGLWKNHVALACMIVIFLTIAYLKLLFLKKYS
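test system = two drug-resistant human cell lines, ABCG2 and ABCB1 | amount = 3 million cells/mL final, two lines in 1:1 ratio | reagent = JC-1 transporter substrate | doses = one concentration, 6.6 µM final | incubation = 10 min at 25 °C | signal = flow cytometric JC-1 green MFI at 530 nm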
GSH fluor: compound fluoresces at 488/530 nm on GSH beads; 0.25% of 190,000 active; fluorescence (KMESF) at 10 µM; GSH beads flow cytometry, compound fluorescence 488/530 nm; active compounds read high; in the data active = fluorescence above about 89;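 also: glutathione beads carrying GST-tagged Bcl family fusion proteins plus one bare bead set; values are compound well signal with DMSO vehicle wells as background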
Starred values were filed as active, the others as inactive; . = no result shown. Shown is part of a subset that was picked to be rich in hits. Rule as the data show it, unless noted: active = inhibition above about 50%; inactive = the rest.

SMILES	ABCB1 inh	Lmaj promast	PKD1 inh	Avidin fluor	ABCG2 block	GSH fluor
Cc1ccc(OCCN2CCN(c3nc(NCc4ccco4)c4ccccc4n3)CC2)cc1	0	99*	-13	12	8	15
Cc1cc(NCC2CCCO2)n2c(nc3ccccc32)c1C#N (configuration not stated)	2	13	-5	20	1	13
CC(C)CN(CC(C)C)S(=O)(=O)N1CCC(C(=O)NCc2ccco2)CC1	1	-4	-4	26	4	8
CCC(CC)C(=O)c1c[nH]c(C(=O)NCc2ccccn2)c1	0	-2	2	23	0	10
COc1cc(NC(=O)c2cccs2)ccc1NC(=O)c1ccco1	0	-4	-13	13	0	34
Cc1cccnc1NC(=O)C1CCN(S(=O)(=O)c2c(C)noc2/C=C/c2ccco2)CC1	4	5	-9	3	1	7
COc1ccc(C(=O)C2CCCN(Cc3cccn3-c3cccnc3)C2)cc1OC (configuration not stated)	6	8	10	4	8	11
CCCCn1nnc(NC(=O)c2ccc([N+](=O)[O-])cc2Cl)n1	.	.	.	10	.	.
O=C(NC12CC3CC(CC(C3)C1)C2)N(Cc1ccccc1)Cc1ccncc1	4	55*	0	10	3	10
Cc1ccccc1NC(=O)CCN1CCCC1	0	-8	-2	15	0	10
CCC(C(=O)c1ccccc1)P(=O)(NN)c1ccccc1 (configuration not stated)	.	.	.	11	.	.
Cc1ccc(OCCCCNC2CCCC(C)C2C)c(C)c1 (configuration not stated)	0	90*	2	11	-3	18
CC(C)c1nnc(NC(=O)c2c(O)c3cccc4c3n(c2=O)CCC4)s1	-1	72*	-4	30	-3	10
Cc1csc(SC(C)c2nc3scc(-c4ccccc4)c3c(=O)[nH]2)n1 (configuration not stated)	.	.	.	9	.	.
O=C(CCCCn1c(=O)c2ccccc2n(Cc2ccccc2F)c1=O)NC1CCN(Cc2ccccc2)CC1	8	72*	-8	13	2	67
Cc1ncc(CN2CCCC(CCC(=O)NCc3ccc(F)c(F)c3)C2)s1 (configuration not stated)	0	88*	-6	9	1	52
O=C(Nc1cccc(S(=O)(=O)N2CCCCC2)c1)c1c2c(nc3ccccc13)CCN(Cc1ccccc1)C2	2	90*	-2	3	-5	8
O=C(COc1cccnc1[N+](=O)[O-])Nc1ccc(S(=O)(=O)N2CCOCC2)cc1	0	6	-1	31	4	16
O=C(CC1C(=O)NCCN1C(=O)Nc1ccccc1)Nc1ccc2c(c1)OCCO2 (configuration not stated)	0	5	-10	60*	1	19
COc1ccc(C(=O)/C=C/c2ccc(OC)c(CN3CCOCC3)c2)cc1	1	86*	-13	2	5	10
CCOC(=O)c1cc(NC(=O)c2ccccc2)c(=O)n2c1oc1ccccc12	3	-1	-1	3	10	10
O=C(NC1CCN(Cc2ccccc2)CC1)C12CC3CC(CC(C3)C1)C2	0	88*	2	.	0	18
CNC(=S)N(Cc1ccc(OC)cc1)Cc1cc2cccc(C)c2[nH]c1=O	4	57*	10	12	20	13
COc1ccc(Br)cc1/C=C/C(=O)Nc1c(C)cccc1C	0	62*	6	8	5	23
O=C(Nc1ccccc1)C1=C[C@H](c2ccc(Br)cc2)C[C@H](OCc2ccc(CO)cc2)O1	1	16	2	6	5	22
SMILES	ABCB1 inh	Lmaj promast	PKD1 inh	Avidin fluor	ABCG2 block	GSH fluor
O=C(NNc1ccc(C2CCCCC2)cc1)C(O)(c1ccccc1)c1cccs1 (configuration not stated)	0	99*	9	9	3	10
O=S(=O)(c1ccccc1)c1cnn(-c2ccccc2)c1-c1ccc(Cl)cc1	3	55*	-13	23	21	18
Cn1c(=O)c(=O)n(C)c2cc(S(=O)(=O)NCc3ccc(Cl)cc3)ccc21	0	100*	-1	10	0	11
CCOc1ccc2nc(C)cc(Nc3ccc4c(c3)OCCO4)c2c1	0	101*	9	15	2	13
COc1cccc(C2CCCCN2Cc2nc(-c3ccc(C)o3)oc2C)c1 (configuration not stated)	1	-6	-4	11	-3	15
Fc1ccc(C2=Nn3c(nnc3-c3n[nH]c4c3CCC4)SC2)cc1	1	51*	-5	9	4	46
O=C1C=C(Nc2ccccc2O)c2ccccc2C1=O	1	100*	-2	30	2	16
CN1CCN(c2ccccc2NC(=O)c2cc3ccccc3o2)CC1	1	68*	4	22	0	17
OCCCc1nc2ccccc2n1CCOc1ccccc1	-2	1	1	4	-2	38
CC1=C(C(=O)Nc2ccccc2C)C(c2ccc(C)o2)n2c(s/c(=C/c3ccccc3)c2=O)=N1 (configuration not stated)	5	75*	1	32	6	24
C#CCNC(=O)C1=C[C@@H](C2CC2)C[C@@H](OCc2ccc(CO)cc2)O1	0	-1	0	6	3	19
C/C(=N\O)c1ccc(Cl)c(Cl)c1	.	.	.	9	.	.
O=C(NC(=S)Nc1ccc2c(c1)OCO2)c1ccccc1	0	-4	1	12	1	14
Fc1ccccc1COc1ccc(Br)cc1CNCC1CCCO1 (configuration not stated)	2	-13	0	11	5	15
N#CC1=C(N)C(C#N)(C#N)C(c2ccc[nH]2)C2CCCC=C12 (configuration not stated)	0	8	-5	7	1	36
O=c1[nH]c(=O)n(Cc2ccccc2)c2c1CCC2	0	3	-6	22	0	14
CC1CCCC(NC(=O)COC(=O)CSc2ccc3ccccc3c2)C1C (configuration not stated)	0	55*	-3	13	5	7
Cc1ccc(NC(=O)C2CCN(S(=O)(=O)c3ccc(F)cc3)CC2)cc1	1	99*	-6	7	4	49
CCCCC(=O)Nc1cc(-c2nc3ncccc3o2)ccc1C	0	99*	-2	9	7	16
CCOCCCNC(=O)C(NC(=O)Cc1c[nH]c2ccccc12)c1ccccc1 (configuration not stated)	0	-3	-3	10	1	16
CCC(Sc1nc2ccccc2s1)C(=O)Nc1cc(C)on1 (configuration not stated)	2	67*	-1	6	3	32
CCN(CC)S(=O)(=O)c1ccc(Cl)c(C(=O)OC)c1	0	61*	-6	8	0	9
COC(=O)NCC(c1cccnc1)N1CCN(c2ccccc2OC)CC1 (configuration not stated)	0	70*	-8	22	2	10
COc1ccc(OC)c(N(CC(=O)Nc2ccc3c(c2)OCO3)S(=O)(=O)c2ccccc2)c1	1	100*	-2	12	10	18
CCOc1ccc2cc(C#N)c(SCC(=O)N3CCOCC3)nc2c1	0	18	-16	12	2	12
CC(C)CCNC(=O)C(c1ccc(O)cc1)N(C(=O)C1COc2ccccc2O1)c1cccc(O)c1 (configuration not stated)	0	-9	1	11	1	23
CC1CN(C(=O)CCN2C(=O)c3ccccc3C2=O)CC(C)O1 (configuration not stated)	0	-4	-4	6	1	16
